The record followed here is ChEMBL document CHEMBL1122836, “Angiotensin converting enzyme inhibitors: structure-activity profile of 1-benzazepin-2-one derivatives” (J Med Chem, 1985).

Test [1] concerns the target Angiotensin-converting enzyme (Homo sapiens, UniProt P12821). Kind of test: (§1) In vitro inhibitory activity against Angiotensin I converting enzyme.
Test [2] has as its system Rattus norvegicus. Kind of test: Maximal changes in blood pressure recorded during the 4 day test period in spontaneous hypertensive rats, at 3 mg/kg peroral dose. Particulars: route oral. It counts as functional. The method, boiled down:
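Spontaneously hypertensive rats dosed orally with test compound. Blood pressure was recorded over a 4-day test period. The value is the maximal change in blood pressure seen in that period, given in mm with the oral dose (mg/kg) in brackets.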

For test [3], the system named is Rattus norvegicus. In words: In vivo inhibitory activity against Angiotensin I pressor response in normotensive rats after peroral administration. It counts as functional. Conditions: po, read-out: ID50 (the source's name).
Test [4] deals with Rattus norvegicus. Kind of test: In vivo inhibitory activity against Angiotensin I pressor response in normotensive rats by peroral administration, experiment 2. It counts as functional. Particulars: po, read-out: ID50 (the source's name).
For test [5], the system named is Rattus norvegicus. In words: Maximal changes in blood pressure recorded during the 4 day test period in spontaneous hypertensive rats, at 1 mg/kg peroral dose. It counts as functional. Particulars: route oral.
For test [6], the system named is Canis familiaris. In words: In vivo inhibitory activity against Angiotensin I pressor response in normotensive dog after peroral administration, ecperiment 2. It counts as functional. Particulars: Canis lupus familiaris, po; read-out: ID50 (the source's name).
The test system of test [7] is Canis familiaris. In words: In vivo inhibitory activity against Angiotensin I pressor response in normotensive dog after peroral administration, experiment 1. Particulars: Canis lupus familiaris, po; read-out: ID50 (the source's name). It counts as functional.
The target in test [8] is T1, Angiotensin-converting enzyme (Rattus norvegicus, UniProt P47820).
T1 sequence (P47820 whole entry): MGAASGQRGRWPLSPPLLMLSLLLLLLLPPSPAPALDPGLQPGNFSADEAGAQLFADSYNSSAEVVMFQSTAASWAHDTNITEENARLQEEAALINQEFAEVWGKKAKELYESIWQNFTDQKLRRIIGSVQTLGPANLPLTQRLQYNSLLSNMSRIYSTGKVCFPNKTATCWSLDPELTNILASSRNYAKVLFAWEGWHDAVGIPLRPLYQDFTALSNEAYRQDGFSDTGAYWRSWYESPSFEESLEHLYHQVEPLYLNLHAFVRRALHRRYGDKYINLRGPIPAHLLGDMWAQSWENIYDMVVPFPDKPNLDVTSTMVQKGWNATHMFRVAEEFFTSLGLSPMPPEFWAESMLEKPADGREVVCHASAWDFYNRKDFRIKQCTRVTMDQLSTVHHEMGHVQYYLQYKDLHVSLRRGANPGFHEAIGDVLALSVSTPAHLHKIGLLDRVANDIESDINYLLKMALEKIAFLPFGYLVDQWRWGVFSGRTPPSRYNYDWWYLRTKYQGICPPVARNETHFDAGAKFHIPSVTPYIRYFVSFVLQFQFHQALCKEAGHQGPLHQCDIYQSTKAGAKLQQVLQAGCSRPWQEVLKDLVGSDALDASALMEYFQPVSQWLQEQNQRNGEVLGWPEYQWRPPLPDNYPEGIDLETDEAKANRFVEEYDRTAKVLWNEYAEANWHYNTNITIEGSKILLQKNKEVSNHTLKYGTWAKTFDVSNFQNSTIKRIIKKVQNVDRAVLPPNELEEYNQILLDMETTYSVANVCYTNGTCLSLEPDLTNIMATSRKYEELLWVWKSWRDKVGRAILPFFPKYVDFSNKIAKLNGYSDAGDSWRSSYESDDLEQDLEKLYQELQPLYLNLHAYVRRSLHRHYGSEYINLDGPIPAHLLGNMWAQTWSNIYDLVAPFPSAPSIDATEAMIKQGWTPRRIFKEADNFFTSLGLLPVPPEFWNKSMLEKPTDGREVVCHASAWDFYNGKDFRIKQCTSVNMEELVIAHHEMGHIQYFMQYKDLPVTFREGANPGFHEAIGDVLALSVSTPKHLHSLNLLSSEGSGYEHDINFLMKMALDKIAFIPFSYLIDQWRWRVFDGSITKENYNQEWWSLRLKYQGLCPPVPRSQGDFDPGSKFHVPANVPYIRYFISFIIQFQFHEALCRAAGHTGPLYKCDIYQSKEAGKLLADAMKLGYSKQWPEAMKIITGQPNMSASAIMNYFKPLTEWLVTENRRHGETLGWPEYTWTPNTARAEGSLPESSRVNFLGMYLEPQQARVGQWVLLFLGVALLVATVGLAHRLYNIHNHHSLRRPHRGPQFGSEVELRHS
The test is described as §1.

Test [9] deals with Canis familiaris. Kind of test: In vivo inhibitory activity against Angiotensin I pressor response in normotensive dog after peroral administration. It counts as functional. Conditions: Canis lupus familiaris, po; read-out: ID50 (the source's name).
Test [10] has as its system Rattus norvegicus. In words: Maximal changes in blood pressure recorded during the 4 day test period in spontaneous hypertensive rats, at 30 mg/kg peroral dose. Particulars: route oral. It counts as functional. In a few lines: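 Spontaneously hypertensive rats dosed orally and blood pressure recorded over a 4-day test period. Readout is the maximal change in blood pressure (mm) with the oral dose noted; pressure also followed at 24 h after dosing.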

SMILES strings stand for the structures.

Sequence of Angiotensin-converting enzyme (Homo sapiens, UniProt P12821) (P12821 whole entry): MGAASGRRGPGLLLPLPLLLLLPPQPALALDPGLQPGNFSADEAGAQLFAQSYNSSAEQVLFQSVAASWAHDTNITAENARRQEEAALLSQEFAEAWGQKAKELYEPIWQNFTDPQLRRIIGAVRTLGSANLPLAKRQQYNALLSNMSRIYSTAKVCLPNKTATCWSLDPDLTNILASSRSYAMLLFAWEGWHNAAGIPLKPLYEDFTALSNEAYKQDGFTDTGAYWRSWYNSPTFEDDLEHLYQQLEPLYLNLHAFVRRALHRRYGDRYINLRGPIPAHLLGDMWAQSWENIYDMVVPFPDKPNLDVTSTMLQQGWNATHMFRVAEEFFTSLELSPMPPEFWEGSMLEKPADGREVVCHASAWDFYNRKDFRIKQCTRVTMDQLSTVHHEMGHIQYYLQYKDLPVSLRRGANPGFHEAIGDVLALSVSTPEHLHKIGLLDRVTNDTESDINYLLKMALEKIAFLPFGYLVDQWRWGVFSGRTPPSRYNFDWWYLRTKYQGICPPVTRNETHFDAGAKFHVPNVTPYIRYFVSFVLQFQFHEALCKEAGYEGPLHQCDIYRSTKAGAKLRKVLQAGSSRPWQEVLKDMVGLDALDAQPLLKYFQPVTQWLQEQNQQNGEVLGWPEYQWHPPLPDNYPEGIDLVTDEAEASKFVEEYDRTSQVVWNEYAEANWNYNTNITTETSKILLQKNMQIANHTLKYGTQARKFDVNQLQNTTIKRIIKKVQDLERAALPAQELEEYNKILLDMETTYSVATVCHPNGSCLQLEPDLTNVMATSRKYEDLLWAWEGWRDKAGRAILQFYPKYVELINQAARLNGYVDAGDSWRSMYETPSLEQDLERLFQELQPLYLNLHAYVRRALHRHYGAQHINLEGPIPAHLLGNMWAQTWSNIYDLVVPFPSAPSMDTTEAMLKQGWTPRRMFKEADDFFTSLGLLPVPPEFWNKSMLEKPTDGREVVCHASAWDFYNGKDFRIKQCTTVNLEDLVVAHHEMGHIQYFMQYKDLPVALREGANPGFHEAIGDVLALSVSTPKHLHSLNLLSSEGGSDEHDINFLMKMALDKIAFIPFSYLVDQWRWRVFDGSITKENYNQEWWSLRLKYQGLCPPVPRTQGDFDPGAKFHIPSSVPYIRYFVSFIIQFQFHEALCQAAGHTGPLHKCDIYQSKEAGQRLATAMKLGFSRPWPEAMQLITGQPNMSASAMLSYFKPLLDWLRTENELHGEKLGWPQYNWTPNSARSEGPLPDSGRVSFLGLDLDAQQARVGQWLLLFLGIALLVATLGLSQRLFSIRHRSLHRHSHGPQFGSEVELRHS

Usually IC50 stands for the midpoint of a concentration-inhibition curve. High values mean lower potency, low ones higher potency. Compound `O=C(O)CN1C(=O)[C@@H](N[C@@H](CSCc2ccccc2)C(=O)O)CCc2ccccc21` came in with a concentration for half-maximal inhibition (IC50) in [1] of 2.9 nM. Still for that read-out and setting: next, `CCOC(=O)[C@H](CCCCNC(=O)OCc1ccccc1)N[C@H]1CCc2ccccc2N(CC(=O)O)C1=O`: 15 nM; `COC(=O)[C@H](CC(C)C)N[C@H]1CCc2ccccc2N(CC(=O)O)C1=O`: 1000 nM; `O=C(O)CN1C(=O)[C@@H](N[C@@H](Cc2ccccc2)C(=O)O)CCc2ccccc21`: 8.5 nM. `CCOC(=O)[C@H](Cc1c[nH]c2ccccc12)N[C@H]1CCc2ccccc2N(CC(=O)O)C1=O` came in with an IC50 in test [1] of 540 nM.

In test [1], `O=C(O)CN1C(=O)[C@@H](N[C@@H](CSc2ccccc2)C(=O)O)CCc2ccccc21` returned an IC50 of 4 nM. The same measure, in the same setting: next, `CC(C)(C)OC(=O)NCCCC[C@H](N[C@H]1CCc2ccccc2N(CC(=O)O)C1=O)C(=O)O`: 4 nM; `CCCC[C@H](N[C@H]1CCc2ccccc2N(CC(=O)O)C1=O)C(=O)OCC`: 2600 nM; `CC(C)C[C@H](N[C@H]1CCc2ccccc2N(CC(=O)O)C1=O)C(=O)O`: 45 nM. In turn, `CSCC[C@H](N[C@H]1CCc2ccccc2N(CC(=O)O)C1=O)C(=O)O` came in with an IC50 in test [1] of 6.5 nM. Same read-out and setting: to `CCOC(=O)[C@H](CCCCN)N[C@H]1CCc2ccccc2N(CC(=O)O)C1=O` belongs 40 nM. Turning to `CCCC[C@H](N[C@H]1CCc2ccccc2N(CC(=O)O)C1=O)C(=O)O`, 5 nM corresponded to half-maximal inhibition in test [1] (IC50). Same read-out and setting: to `O=C(O)CN1C(=O)[C@@H](N[C@@H](COCc2ccccc2)C(=O)O)CCc2ccccc21` belongs 10 nM; to `O=C(O)CN1C(=O)[C@@H](N[C@@H](CSCCc2ccccc2)C(=O)O)CCc2ccccc21`, 7 nM. The same measure, in the same setting: to `O=C(O)CN1C(=O)[C@@H](N[C@@H](CCCCNC(=O)OCc2ccccc2)C(=O)O)CCc2ccccc21` belongs 13 nM; to `O=C(O)CN1C(=O)[C@@H](N[C@@H](Cc2c[nH]c3ccccc23)C(=O)O)CCc2ccccc21`, 13 nM; to `CCC[C@H](N[C@H]1CCc2ccccc2N(CC(=O)O)C1=O)C(=O)O`, 6 nM. Take `CCOC(=O)[C@H](CCc1ccccc1)N[C@@H](C)C(=O)N1CCC[C@H]1C(=O)O`: the Delta blood pressure in test [2] was -54 mmHg; in test [5], -35 mmHg. The ED50 was determined as 0.14 mg/kg in [3], 0.28 mg/kg in [4], 0.096 mg/kg in test [6] and 0.15 mg/kg in [7]. In turn, `CCOC(=O)[C@H](CCc1ccccc1)N[C@H]1CCc2ccccc2N(CC(=O)O)C1=O` [BENAZEPRIL] showed a Delta blood pressure in test [2] of 50 mmHg. For the same compound, the ED50 in test [3] worked out at 0.1 mg/kg. Also, it took 1.7 nM to reach half-maximal inhibition in [8] (IC50).

With `NCCCC[C@H](N[C@H]1CCc2ccccc2N(CC(=O)O)C1=O)C(=O)O` [LIBENZAPRIL], the ED50 in test [9] was determined as 0.07 mg/kg; in [3] it was 1.7 mg/kg. The Delta blood pressure in test [10] was -69 mmHg. In addition, the concentration for half-maximal inhibition (IC50) in [1] is 7 nM.
